First the molecules themselves.
B1: Osa-1-4 twister ribozyme (parent)
chain: CCGCCUAACACUGCCAAUGCCGGUCCCAAGCCCGGAUAAAAGUGGAGGGGGCGG

The variants in this data set derive from B1. Briefly: self-cleavage, relative activity (ratio to wild type); higher = more cleavage; co-transcriptional. The method, boiled down: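 The 48 positions downstream of the cleavage site in a DNA template for a 54-nucleotide Oryza sativa twister ribozyme carried 97 % wild-type base and 1 % of each other base. After in vitro transcription (2 h, 37 °C) with co-transcriptional self-cleavage, the RNA was reverse-transcribed with a template-switching oligonucleotide, PCR-amplified and deep-sequenced. Relative activity is the fraction cleaved, judged by reads with or without upstream sequence and normalised to wild type.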
With C21U C26G, the self-cleavage is 0.12.

Turning to C21U C26U, the self-cleavage amounted to 0.88.

Turning to C21U C26A, the self-cleavage amounted to 0.06.

Regarding C21U G44A, the self-cleavage turned out to be 0.97.

Take C21U G44C: the self-cleavage is 0.99.

In the case of C21U G44U, the self-cleavage amounted to 0.95.

On to C21U G54C, for which the self-cleavage came to 0.89.

Regarding C21U G54U, the self-cleavage was 0.93.

Regarding C21U G54A, the self-cleavage was 0.96.

Regarding G22A G42C, the self-cleavage came out at 0.1.

On to G22A G42A, for which the self-cleavage is 0.17.

With G22A G42U, the self-cleavage is 0.05.

Regarding G22A G44A, the self-cleavage turned out to be 0.94.

In the case of G22A G44C, the self-cleavage was 0.92.

Turning to G22A G44U, the self-cleavage was found to be 0.84.

On to C21U G48C, for which the self-cleavage stood at 0.11.

Turning to C21U G48U, the self-cleavage stood at 0.1.

On to C21U G48A, for which the self-cleavage was determined as 0.1.

With G22C G23A, the self-cleavage is 0.06.

On to G22C G23U, for which the self-cleavage turned out to be 0.03.

Consider G22C G23C, for which the self-cleavage worked out at 0.02.

Take C21U G50C: the self-cleavage stood at 0.94.

Take C21U G50U: the self-cleavage is 1.03.

Take C21U G50A: the self-cleavage stood at 0.97.

On to G22C G35A, for which the self-cleavage came to 0.03.

As to G22C G35U, the self-cleavage amounted to 0.04.

Take G22C G35C: the self-cleavage stood at 0.03.

G22A G23U: the self-cleavage came out at 0.08.

With G22A G23A, the self-cleavage was 0.12.

In the case of G22A G23C, the self-cleavage worked out at 0.05.

In the case of G22C, the self-cleavage came to 0.19.

With G22A, the self-cleavage is 1.05.

Turning to C21U U12A, the self-cleavage is 0.73.

In the case of C21U U12C, the self-cleavage is 0.33.

For C21U U12G, the self-cleavage turned out to be 0.26.

G22A G53A: the self-cleavage came to 0.51.

With G22A G53C, the self-cleavage worked out at 0.09.

As to G22A G53U, the self-cleavage was 0.14.

With G22A U12G, the self-cleavage worked out at 0.08.

As for G22A U12C, the self-cleavage worked out at 0.21.

Regarding G22A U12A, the self-cleavage was 0.35.

Take C21U G34A: the self-cleavage came out at 1.05.

As for C21U G34U, the self-cleavage was found to be 1.05.

Take C21U G34C: the self-cleavage came to 0.96.

Regarding C21U G47A, the self-cleavage was 0.19.

With C21U G47U, the self-cleavage is 0.23.

On to C21U G47C, for which the self-cleavage was 0.12.

With G22A G48U, the self-cleavage is 0.08.

Take G22A G48A: the self-cleavage was determined as 0.08.

On to G22A G48C, for which the self-cleavage turned out to be 0.09.

For the variant C21U U18A, the self-cleavage is 1.

With C21U U18G, the self-cleavage was 0.78.

As for C21U U18C, the self-cleavage turned out to be 1.03.

C21U U24A: the self-cleavage was 0.29.

Regarding C21U U24C, the self-cleavage is 0.26.

Take C21U U24G: the self-cleavage amounted to 0.09.

In the case of G22C G30U, the self-cleavage stood at 0.02.

Turning to G22C G30A, the self-cleavage stood at 0.03.

As for G22C G30C, the self-cleavage was 0.02.

Turning to C21U G13C, the self-cleavage stood at 0.03.

Regarding C21U G13U, the self-cleavage stood at 0.04.

For the variant C21U G13A, the self-cleavage is 0.11.

Regarding C21U U37A, the self-cleavage stood at 1.07.

Consider C21U U37C, for which the self-cleavage is 1.05.

In the case of C21U U37G, the self-cleavage came out at 1.04.

As for C21U C33A, the self-cleavage was found to be 0.08.

Regarding C21U C33G, the self-cleavage worked out at 0.07.

Regarding C21U C33U, the self-cleavage worked out at 0.47.

On to C21U G19A, for which the self-cleavage was found to be 0.66.

Consider C21U G19U, for which the self-cleavage stood at 0.21.

For C21U G19C, the self-cleavage amounted to 0.04.

C21U G22A: the self-cleavage turned out to be 0.26.

Take C21U G22C: the self-cleavage came out at 0.17.

As to C21U G22U, the self-cleavage is 0.1.

As to C21U U43G, the self-cleavage worked out at 0.47.

As for C21U U43A, the self-cleavage is 0.89.

Consider C21U U43C, for which the self-cleavage came out at 0.32.

In the case of G22A G51U, the self-cleavage came out at 0.67.

Consider G22A G51C, for which the self-cleavage was found to be 0.14.

Turning to G22A G51A, the self-cleavage was 0.2.

With G22A G47U, the self-cleavage amounted to 0.12.

G22A G47C: the self-cleavage was 0.08.

Consider G22A G47A, for which the self-cleavage stood at 0.13.

For G22C G44A, the self-cleavage was 0.07.

Regarding G22C G44C, the self-cleavage was found to be 0.06.

Turning to G22C G44U, the self-cleavage stood at 0.07.

With C21U C32A, the self-cleavage stood at 0.09.

For C21U C32U, the self-cleavage is 0.13.

With C21U C32G, the self-cleavage amounted to 0.11.

On to G22A U43G, for which the self-cleavage came to 0.1.

For G22A U43A, the self-cleavage was found to be 0.3.

Turning to G22A U43C, the self-cleavage was 0.18.

As to C21U C25G, the self-cleavage stood at 0.14.

For the variant C21U C25U, the self-cleavage came to 0.88.

In the case of C21U C25A, the self-cleavage turned out to be 0.11.

Take C21U G53U: the self-cleavage is 0.32.

As to C21U G53C, the self-cleavage turned out to be 0.1.

Consider C21U G53A, for which the self-cleavage was determined as 0.64.

On to C21U C52U, for which the self-cleavage is 1.02.

C21U C52G: the self-cleavage amounted to 1.02.

For the variant C21U C52A, the self-cleavage was determined as 0.97.

Regarding C21U G51C, the self-cleavage came to 0.09.

Regarding C21U G51A, the self-cleavage is 0.9.

As to C21U G51U, the self-cleavage is 0.67.

Take C21U C27G: the self-cleavage is 0.09.

With C21U C27A, the self-cleavage was found to be 0.15.

With C21U C27U, the self-cleavage was 0.14.

With C21U G45C, the self-cleavage amounted to 0.07.

Consider C21U G45A, for which the self-cleavage is 0.22.

With C21U G45U, the self-cleavage stood at 0.11.

As to G22A U18A, the self-cleavage stood at 1.02.

Consider G22A U18G, for which the self-cleavage was determined as 0.94.

In the case of G22A U18C, the self-cleavage amounted to 0.98.

For the variant G22C G45A, the self-cleavage came to 0.03.

Turning to G22C G45C, the self-cleavage worked out at 0.02.

For the variant G22A G30C, the self-cleavage was 0.05.

For the variant G22A G30U, the self-cleavage came out at 0.05.

For G22A G30A, the self-cleavage was 0.05.

As to G22C G34U, the self-cleavage came to 0.05.

As for G22C G34A, the self-cleavage turned out to be 0.05.

In the case of G22C G34C, the self-cleavage stood at 0.05.

Consider G22A U37G, for which the self-cleavage came to 1.

As for G22A U37A, the self-cleavage worked out at 1.06.

Take G22A U37C: the self-cleavage worked out at 1.01.

Regarding C21U G49A, the self-cleavage came out at 0.14.

Consider C21U G49U, for which the self-cleavage worked out at 0.14.

With C21U G49C, the self-cleavage worked out at 0.08.

For the variant G22A G50A, the self-cleavage turned out to be 1.

As to G22A G50U, the self-cleavage worked out at 0.94.

Regarding G22A G50C, the self-cleavage came to 0.68.

As to C21U G30U, the self-cleavage was found to be 0.04.

For the variant C21U G30C, the self-cleavage turned out to be 0.06.

Turning to C21U G30A, the self-cleavage worked out at 0.04.

Regarding C21U G42A, the self-cleavage came to 0.51.

For C21U G42U, the self-cleavage came to 0.09.

C21U G42C: the self-cleavage came out at 0.18.

For G22C G42A, the self-cleavage stood at 0.03.

As to G22C G42C, the self-cleavage amounted to 0.04.

Take G22C G42U: the self-cleavage came out at 0.02.

Consider G22A G34U, for which the self-cleavage was 0.21.

In the case of G22A G34A, the self-cleavage worked out at 0.14.

G22A G34C: the self-cleavage was 0.11.

As to C21U G35A, the self-cleavage was determined as 0.98.

C21U G35U: the self-cleavage turned out to be 0.57.

C21U G35C: the self-cleavage turned out to be 0.1.

Take C21U C31U: the self-cleavage came to 0.97.

On to C21U C31A, for which the self-cleavage was determined as 0.06.

On to C21U C31G, for which the self-cleavage is 0.14.

On to C21U G23U, for which the self-cleavage came out at 0.06.

Regarding C21U G23A, the self-cleavage was 0.1.

For the variant C21U G23C, the self-cleavage is 0.06.

For the variant G22A G54U, the self-cleavage worked out at 0.84.

For the variant G22A G54A, the self-cleavage was determined as 0.77.

Turning to G22A G54C, the self-cleavage came out at 0.82.

Regarding C21U C9U, the self-cleavage worked out at 0.92.

As to G22A U24G, the self-cleavage was found to be 0.13.

For G22A U24C, the self-cleavage worked out at 0.16.

On to G22A U24A, for which the self-cleavage was 0.36.

Take G22A G35A: the self-cleavage amounted to 0.34.

For G22A G35C, the self-cleavage is 0.11.

As for G22A G35U, the self-cleavage is 0.32.

On to G22A G49A, for which the self-cleavage is 0.12.

For the variant G22A G49C, the self-cleavage came to 0.08.

On to G22A G49U, for which the self-cleavage came to 0.09.

Take G22A G45C: the self-cleavage amounted to 0.06.

In the case of G22A G45A, the self-cleavage turned out to be 0.15.

Take G22A G45U: the self-cleavage came out at 0.08.

The record behind these values is the RNAGym collection of RNA variant scans (doi:10.1002/anie.201605470).
